Source: ChEMBL document CHEMBL2146366, “Discovery of microsomal triglyceride transfer protein (MTP) inhibitors with potential for decreased active metabolite load compared to dirlotapide” (Bioorg Med Chem Lett, 2011)

What was measured:
[1] = Fraction unbound in human HepG2 cells by equilibrium dialysis; format: ADME, cell-based
In short: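 Protein binding was measured by equilibrium dialysis under the conditions of the apoB secretion assay in human HepG2 cells, to give unbound fraction.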

Rattus norvegicus [2] = experiment: Antiobesity activity in high fat diet-induced obese Sprague-Dawley rat assessed as reduction of food intake at 10 mg/kg, po administered daily for 3 days relative to control; format: functional; set-up: scale not given: the % may be the effect or the level left
In short: (§1)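 Male Sprague–Dawley rats (~300 g, n = 5 per group) were acclimatized for seven days to a high-fat diet (45% kcal from fat). They received three consecutive daily oral gavage doses 1.5 h before the dark cycle. Vehicle was SEDDS:H2O 10:90, with SEDDS made of Miglyol 812 10%, triacetin 30%, polysorbate 80 20% and Capmul MCM 30%. Food intake was recorded during dosing, and liver TG was measured afterwards, both against vehicle.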

Rattus norvegicus [3] = experiment: Antiobesity activity in high fat diet-induced obese Sprague-Dawley rat assessed as reduction in body weight at 10 mg/kg, po administered daily for 3 days relative to dirlotapide; format: functional; set-up: scale not given: the % may be the effect or the level left
Rattus norvegicus [4] = experiment: Antiobesity activity in high fat diet-induced obese Sprague-Dawley rat assessed as reduction in body weight at 10 mg/kg, po administered daily for 3 days relative to control; format: functional; set-up: scale not given: the % may be the effect or the level left
Rattus norvegicus [5] = experiment: Antiobesity activity in high fat diet-induced obese Sprague-Dawley rat assessed as reduction of triglyceride accumulation in liver at 10 mg/kg, po administered daily for 3 days relative to dirlotapide; format: functional; set-up: scale not given: the % may be the effect or the level left; in short: as §1
Rattus norvegicus [6] = experiment: Antiobesity activity in high fat diet-induced obese Sprague-Dawley rat assessed as reduction of food intake at 10 mg/kg, po administered daily for 3 days relative to dirlotapide; format: functional; set-up: scale not given: the % may be the effect or the level left; in short: as §1
Rattus norvegicus [7] = experiment: Antiobesity activity in high fat diet-induced obese Sprague-Dawley rat assessed as reduction of triglyceride accumulation in liver at 10 mg/kg, po administered daily for 3 days relative to control; format: functional; set-up: scale not given: the % may be the effect or the level left; in short: as §1
Rattus norvegicus [8] = experiment: Antiobesity activity in high fat diet-induced obese Sprague-Dawley rat assessed as reduction of body weight at 10 mg/kg, po qd for 7 days relative to control; format: functional; set-up: scale not given: the % may be the effect or the level left
In short: (§2)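 Seven-day rat study: once-daily oral dosing at 3, 10 or 30 mg/kg, with 1, 3 and 100 mg/kg also used for one series. Compounds were given as spray-dried dispersions in hydroxypropylmethylcellulose acetate succinate. Food intake, body weight, liver TG and serum ALT were measured against vehicle. Systemic exposure was reported as AUC (ng h/mL). Significance versus vehicle was set at P ≤ 0.05.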

Rattus norvegicus [9] = experiment: Toxicity in high fat diet-induced obese Sprague-Dawley rat assessed as change in serum ALT level at 10 mg/kg, po qd for 7 days relative to control; format: organism-based; set-up: dose 10 mg/kg, route oral; conditions: in vivo, 168 h
In short: (§3)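 Seven-day study in high-fat-diet rats. Compound was given once daily by mouth as a spray-dried dispersion, with vehicle controls. Serum ALT was measured alongside food intake, body weight, liver TG and systemic exposure (AUC). ALT is expressed as % change versus vehicle, with significance set at P ≤ 0.05.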

Rattus norvegicus [10] = experiment: Antiobesity activity in high fat diet-induced obese Sprague-Dawley rat assessed as reduction of food intake at 30 mg/kg, po qd for 7 days relative to control; format: functional; set-up: scale not given: the % may be the effect or the level left; in short: as §2
[11] = AUC in high fat diet-induced obese Sprague-Dawley rat at 10 mg/kg, po qd for 7 days; format: ADME, organism-based; set-up: dose 10 mg/kg, route oral; conditions: plasma; in short: as §2
Rattus norvegicus [12] = experiment: Antiobesity activity in po dosed high fat diet-induced obese Sprague-Dawley rat assessed as reduction of reduction of triglyceride accumulation in liver administered daily for 3 days; format: functional; conditions: 72 h, read-out: MED
In short: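 Male Sprague–Dawley rats (about 300 g; n = 5 per group) were acclimatized for seven days to a high-fat diet (45% kcal from fat). They received three consecutive daily oral gavage doses in SEDDS:H₂O 10:90 vehicle 1.5 h before the dark cycle. Food intake was recorded, and liver TG was then measured against the vehicle group.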

Rattus norvegicus [13] = experiment: Antiobesity activity in po dosed high fat diet-induced obese Sprague-Dawley rat assessed as reduction of body weight administered daily for 3 days; format: functional; conditions: 72 h, read-out: MED
Rattus norvegicus [14] = experiment: Antiobesity activity in high fat diet-induced obese Sprague-Dawley rat assessed as reduction in body weight at 30 mg/kg, po administered daily for 3 days relative to control; format: functional; set-up: scale not given: the % may be the effect or the level left
Rattus norvegicus [15] = experiment: Antiobesity activity in po dosed high fat diet-induced obese Sprague-Dawley rat assessed as reduction of food intake administered daily for 3 days; format: functional; conditions: 72 h, read-out: MED; in short: as §1
Rattus norvegicus [16] = experiment: Antiobesity activity in high fat diet-induced obese Sprague-Dawley rat assessed as reduction of body weight at 30 mg/kg, po qd for 7 days; format: functional; set-up: scale not given: the % may be the effect or the level left; in short: as §2
Rattus norvegicus [17] = experiment: Toxicity in high fat diet-induced obese Sprague-Dawley rat assessed as change in serum ALT level at 30 mg/kg, po qd for 7 days relative to control; format: organism-based; set-up: dose 30 mg/kg, route oral; conditions: in vivo, 168 h; in short: as §3
Rattus norvegicus [18] = experiment: Antiobesity activity in high fat diet-induced obese Sprague-Dawley rat assessed as reduction of food intake at 30 mg/kg, po administered daily for 3 days relative to control; format: functional; set-up: scale not given: the % may be the effect or the level left; in short: as §1
Rattus norvegicus [19] = experiment: Antiobesity activity in high fat diet-induced obese Sprague-Dawley rat assessed as reduction of triglyceride accumulation in liver at 10 mg/kg, po qd for 7 days relative to control; format: functional; set-up: scale not given: the % may be the effect or the level left; in short: as §2
Rattus norvegicus [20] = experiment: Antiobesity activity in high fat diet-induced obese Sprague-Dawley rat assessed as triglyceride accumulation in liver at 30 mg/kg, po administered daily for 3 days relative to control; format: functional; in short: as §1
[21] = Oral bioavailability in rat at 30 mg/kg; format: ADME, organism-based; conditions: in vivo
Rattus norvegicus [22] = experiment: Antiobesity activity in high fat diet-induced obese Sprague-Dawley rat assessed as reduction of triglyceride accumulation in liver at 30 mg/kg, po qd for 7 days relative to control; format: functional; set-up: scale not given: the % may be the effect or the level left; in short: as §2
Rattus norvegicus [23] = experiment: Antiobesity activity in high fat diet-induced obese Sprague-Dawley rat assessed as reduction of food intake at 10 mg/kg, po qd for 7 days relative to control; format: functional; set-up: scale not given: the % may be the effect or the level left; in short: as §2
[24] = Oral bioavailability in beagle dog at 2.5 mg/kg; format: ADME, organism-based, Canis lupus familiaris; conditions: in vivo
[25] = AUC in high fat diet-induced obese Sprague-Dawley rat at 30 mg/kg, po qd for 7 days; format: ADME, organism-based; set-up: dose 30 mg/kg, route oral; conditions: plasma; in short: as §2

## CC(C)Oc1ccc(-c2ccccc2C(=O)Nc2ccc3cc(C(=O)N[C@H](C(=O)NCc4ccc(F)cc4)c4ccccc4)ccc3n2)cc1
[1]
  fraction unbound: 0.0061

## CC(C)(C)c1ccc(-c2ccccc2C(=O)Nc2ccc3cc(C(=O)N[C@H](C(=O)NCc4ccc(F)cc4)c4ccccc4)ccc3n2)cc1
[1]
  fraction unbound: 0.0023

## CN(Cc1ccc(F)cc1)C(=O)[C@@H](NC(=O)c1ccc2nc(NC(=O)c3ccccc3-c3ccc(OC(C)(C)C)cc3)ccc2c1)c1ccccc1
Rattus norvegicus [2]
  Activity: 40%
Rattus norvegicus [3]
  Activity: 95%
Rattus norvegicus [4]
  Activity: 108%
Rattus norvegicus [5]
  Activity: 112%
Rattus norvegicus [6]
  Activity: 38%
Rattus norvegicus [7]
  Activity: 72%

## CC(Oc1ccc(-c2ccccc2C(=O)Nc2ccc3cc(C(=O)N[C@H](C(=O)N(C)Cc4ccc(F)cc4)c4ccccc4)ccc3n2)cc1)C(=O)O (some centres not stated)
[1]
  fraction unbound: 0.022

## CN(Cc1ccc(F)cc1)C(=O)[C@@H](NC(=O)c1ccc2nc(NC(=O)c3ccccc3-c3ccc(C(F)(F)F)cc3)ccc2c1)c1ccccc1
Rattus norvegicus [2]
  Activity: 43%
Rattus norvegicus [3]
  Activity: 8%
Rattus norvegicus [4]
  Activity: 96%
Rattus norvegicus [5]
  Activity: 70%
[1]
  fraction unbound: 0.0014
Rattus norvegicus [6]
  Activity: 11%
Rattus norvegicus [7]
  Activity: 88%

## CNC(=O)[C@@H](NC(=O)c1cc2cc(NC(=O)c3ccccc3-c3ccc(C(F)(F)F)cc3)ccc2n1C)c1ccccc1
Rattus norvegicus [2]
  Activity: 40%
Rattus norvegicus [3]
  Activity: 115%
Rattus norvegicus [4]
  Activity: 106%
Rattus norvegicus [5]
  Activity: 112%
[1]
  fraction unbound: 0.21
Rattus norvegicus [6]
  Activity: 43%
Rattus norvegicus [7]
  Activity: 147%

## CNC(=O)[C@@H](NC(=O)c1ccc2nc(NC(=O)c3ccccc3-c3ccc(C(C)(C)C)cc3)ccc2c1)c1ccccc1
[1]
  fraction unbound: 0.038

## CC(C)(CO)c1ccc(-c2ccccc2C(=O)Nc2ccc3cc(C(=O)N[C@H](C(=O)NCc4ccc(F)cc4)c4ccccc4)ccc3n2)cc1
[1]
  fraction unbound: 0.0135

## CN(Cc1ccc(F)cc1)C(=O)[C@@H](NC(=O)c1ccc2nc(NC(=O)c3ccccc3-c3ccc(C(C)(C)CO)cc3)ccc2c1)c1ccccc1
[1]
  fraction unbound: 0.023

## CNC(=O)[C@@H](NC(=O)c1ccc2nc(NC(=O)c3ccccc3-c3ccc(OC(C)C)cc3)ccc2c1)c1ccccc1
[1]
  fraction unbound: 0.16

## CC(C)c1ccc(-c2ccccc2C(=O)Nc2ccc3cc(C(=O)N[C@H](C(=O)N(C)Cc4ccc(F)cc4)c4ccccc4)ccc3n2)cc1
Rattus norvegicus [2]
  Activity: 38%
Rattus norvegicus [3]
  Activity: 8%
Rattus norvegicus [4]
  Activity: 91%
Rattus norvegicus [5]
  Activity: 70%
[1]
  fraction unbound: 0.0011
Rattus norvegicus [6]
  Activity: 11%
Rattus norvegicus [7]
  Activity: 16%

## CC(C)(C(=O)O)c1ccc(-c2ccccc2C(=O)Nc2ccc3cc(C(=O)N[C@H](C(=O)NCc4ccc(F)cc4)c4ccccc4)ccc3n2)cc1
[1]
  fraction unbound: 0.0211

## CC(CO)Oc1ccc(-c2ccccc2C(=O)Nc2ccc3cc(C(=O)N[C@H](C(=O)N(C)Cc4ccc(F)cc4)c4ccccc4)ccc3n2)cc1 (some centres not stated)
[1]
  fraction unbound: 0.013

## CN(Cc1ccc(F)cc1)C(=O)[C@@H](NC(=O)c1ccc2nc(NC(=O)c3ccccc3-c3ccc(C(C)(C)C(=O)O)cc3)ccc2c1)c1ccccc1
[1]
  fraction unbound: 0.0088

## Cc1ccc(-c2ccccc2C(=O)Nc2ccc3cc(C(=O)N[C@H](C(=O)N(C)Cc4ccc(F)cc4)c4ccccc4)ccc3n2)cc1
Rattus norvegicus [2]
  Activity: 38%
Rattus norvegicus [3]
  Activity: 117%
Rattus norvegicus [4]
  Activity: 75%
Rattus norvegicus [5]
  Activity: 216%
[1]
  fraction unbound: 0.0043
Rattus norvegicus [6]
  Activity: 50%
Rattus norvegicus [7]
  Activity: 43%

## Cn1c(C(=O)N[C@H](C(N)=O)c2ccccc2)cc2cc(NC(=O)c3ccccc3-c3ccc(C(F)(F)F)cc3)ccc21
Rattus norvegicus [2]
  Activity: 37%
Rattus norvegicus [3]
  Activity: 115%
Rattus norvegicus [4]
  Activity: 108%
Rattus norvegicus [5]
  Activity: 112%
[1]
  fraction unbound: 0.23
Rattus norvegicus [6]
  Activity: 43%
Rattus norvegicus [7]
  Activity: 87%

## CN(Cc1ccc(F)cc1)C(=O)[C@@H](NC(=O)c1ccc2nc(NC(=O)c3ccccc3-c3ccc(O)cc3)ccc2c1)c1ccccc1
[1]
  fraction unbound: 0.0095

## CC(C)Oc1ccc(-c2ccccc2C(=O)Nc2ccc3cc(C(=O)N[C@H](C(=O)N(C)Cc4ccc(F)cc4)c4ccccc4)ccc3n2)cc1
Rattus norvegicus [8]
  Activity: 82%
Rattus norvegicus [9]
  Activity: 10%
Rattus norvegicus [10]
  Activity: 25%
[11]
  AUC at 168 h: 0.051 µg·h/mL
Rattus norvegicus [2]
  Activity: 30%
Rattus norvegicus [3]
  Activity: 88%
Rattus norvegicus [4]
  Activity: 56%
Rattus norvegicus [5]
  Activity: 111%
Rattus norvegicus [12]
  minimal effective dose: 3 mg/kg
Rattus norvegicus [13]
  minimal effective dose: 3 mg/kg
Rattus norvegicus [14]
  Activity: 152%
Rattus norvegicus [15]
  minimal effective dose: 3 mg/kg
[1]
  fraction unbound: 0.0038
Rattus norvegicus [16]
  Activity: 148%
Rattus norvegicus [6]
  Activity: 28%
Rattus norvegicus [17]
  Activity: 191%
Rattus norvegicus [18]
  Activity: 45%
Rattus norvegicus [19]
  Activity: 113%
Rattus norvegicus [20]
  Activity: 15%
[21]
  bioavailability: < 3%
Rattus norvegicus [7]
  Activity: 16%
Rattus norvegicus [22]
  Activity: 184%
Rattus norvegicus [23]
  Activity: 21%
[24]
  bioavailability: < 3%
[25]
  AUC at 168 h: 0.047 µg·h/mL
